# Measurements taken from ChEMBL document CHEMBL1764987, “The identification of the 2-phenylphthalazin-1(2H)-one scaffold as a new decorable core skeleton for the design of potent and selective human A3 adenosine receptor antagonists” (J Med Chem, 2011).
# What was measured:
# [1] = target: T1, Adenosine receptor A3 (Homo sapiens) (UniProt P0DMS8); assay: Displacement of [125I]AB-MECA from human cloned adenosine A3 receptor expressed in CHO cells at 1 uM; format: cell-based
# T1 sequence (whole entry): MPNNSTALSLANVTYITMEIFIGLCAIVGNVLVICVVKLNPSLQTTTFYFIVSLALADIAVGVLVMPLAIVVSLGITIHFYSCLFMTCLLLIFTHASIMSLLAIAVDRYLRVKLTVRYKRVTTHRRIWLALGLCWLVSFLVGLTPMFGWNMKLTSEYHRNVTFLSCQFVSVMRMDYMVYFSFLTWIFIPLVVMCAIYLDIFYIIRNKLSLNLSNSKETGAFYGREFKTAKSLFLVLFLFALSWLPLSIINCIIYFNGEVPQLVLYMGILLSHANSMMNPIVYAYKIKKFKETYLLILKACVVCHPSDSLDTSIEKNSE
# How it was run: (§1)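 Membranes from CHO cells stably expressing hA3 AR, labelled with [125I]AB-MECA (Kd 1.4 nM). IC50 from nonlinear regression using five displacer concentrations, each in triplicate. Ki calculated by Cheng-Prusoff, mean ± SEM of four assays. Single-point data are percent inhibition of specific binding at 1 μM.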
# [2] = target: T2, Adenosine receptor A1 (Homo sapiens) (UniProt P30542); assay: Displacement of [3H]DPCPX from human cloned adenosine A1 receptor expressed in CHO cells at 10 uM; format: cell-based
# T2 sequence (whole entry): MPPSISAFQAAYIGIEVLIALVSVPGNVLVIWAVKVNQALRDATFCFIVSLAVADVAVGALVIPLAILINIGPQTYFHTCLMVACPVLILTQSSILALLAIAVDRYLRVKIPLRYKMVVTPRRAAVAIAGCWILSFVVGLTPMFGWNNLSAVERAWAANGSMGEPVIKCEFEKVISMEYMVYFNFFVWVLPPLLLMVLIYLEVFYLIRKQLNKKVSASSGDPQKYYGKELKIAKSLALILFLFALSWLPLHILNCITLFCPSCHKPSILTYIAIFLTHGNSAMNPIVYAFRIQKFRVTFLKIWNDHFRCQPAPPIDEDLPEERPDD
# How it was run: (§2)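 Radioligand displacement in CHO membranes stably expressing hA1 ([3H]DPCPX, Kd 3 nM) or hA2A ([3H]NECA, Kd 30 nM). Percent inhibition of specific binding at 10 μM. Full curves used five concentrations in triplicate, with IC50 converted to Ki by Cheng-Prusoff.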
# [3] = target: Adenosine receptor A2a (Homo sapiens) (UniProt P29274); assay: Displacement of [3H]NECA from human cloned adenosine A2A receptor expressed in CHO cells at 10 uM; format: cell-based; how it was run: as §2
# Adenosine receptor A2a (Homo sapiens), sequence (P29274 whole entry): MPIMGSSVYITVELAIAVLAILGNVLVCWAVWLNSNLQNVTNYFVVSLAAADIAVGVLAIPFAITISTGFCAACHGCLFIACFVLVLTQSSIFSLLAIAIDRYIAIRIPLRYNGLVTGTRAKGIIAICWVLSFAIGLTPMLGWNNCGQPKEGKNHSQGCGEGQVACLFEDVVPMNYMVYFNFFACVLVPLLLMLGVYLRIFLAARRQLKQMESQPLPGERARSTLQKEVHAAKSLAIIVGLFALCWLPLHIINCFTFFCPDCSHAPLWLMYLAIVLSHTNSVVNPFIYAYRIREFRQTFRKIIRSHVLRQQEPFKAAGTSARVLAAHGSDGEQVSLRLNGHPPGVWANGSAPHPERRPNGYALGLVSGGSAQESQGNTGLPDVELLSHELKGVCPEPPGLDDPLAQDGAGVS
# Adenosine receptor A3 [4] = target: T3, Adenosine receptor A3 (Homo sapiens, UniProt P0DMS8); assay: Displacement of [125I]AB-MECA from human cloned adenosine A3 receptor expressed in CHO cells; format: cell-based; how it was run: as §1
# T3 sequence (P0DMS8 whole entry): T1 sequence (whole entry)
# Adenosine receptor A3 [5] = target: T3, Adenosine receptor A3; assay: Antagonist activity at human cloned adenosine A3 receptor expressed in CHO cells assessed as inhibition of […] after 15 mins; format: functional, cell-based
# How it was run: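 CHO cells stably expressing hA3 plated and grown 48 h. Preincubated 15 min at 37 °C with Ro20-1724 (20 μM) and adenosine deaminase (1 U/mL). Compound (1 nM to 10 μM) given for 15 min at 37 °C, then 100 nM NECA. Reversal of NECA-induced cAMP inhibition measured by [3H]cAMP competitive protein binding assay. IC50 from sigmoid nonlinear regression, means ± SEM of three experiments.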
# [6] = target: T4, Adenosine receptor A2b (Homo sapiens) (UniProt P29275); assay: Antagonist activity at human cloned adenosine A2B receptor expressed in CHO cells assessed as inhibition of NECA-induced cAMP accumulation at 1 nM to 10 uM after 15 mins; format: functional, cell-based
# T4 sequence (whole entry): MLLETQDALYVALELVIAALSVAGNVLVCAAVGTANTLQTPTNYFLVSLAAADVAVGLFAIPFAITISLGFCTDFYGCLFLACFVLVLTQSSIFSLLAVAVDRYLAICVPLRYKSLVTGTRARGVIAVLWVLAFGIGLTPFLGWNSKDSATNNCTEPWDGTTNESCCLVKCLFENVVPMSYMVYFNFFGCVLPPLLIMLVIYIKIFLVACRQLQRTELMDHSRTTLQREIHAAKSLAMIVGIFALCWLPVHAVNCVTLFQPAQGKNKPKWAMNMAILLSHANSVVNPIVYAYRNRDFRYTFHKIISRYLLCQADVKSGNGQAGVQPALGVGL
# How it was run: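 Stably transfected CHO cells (~60000) plated and grown 48 h. Preincubated 15 min at 37 °C in DMEM containing Ro20-1724 (20 μM) and adenosine deaminase (1 U/mL). Compound (1 nM to 10 μM) added for 15 min at 37 °C, then 100 nM NECA. Reaction stopped with 0.4 N HCl and lysate neutralised with KOH. cAMP measured by competitive binding to beef adrenal binding protein with [3H]cAMP (2 nM) for 150 min at 4 °C, then filtration. Read-out is percent inhibition of NECA-stimulated cAMP.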
# [7] = Displacement of [3H]CGS21680 from adenosine A2A receptor in bovine brain membranes; format: cell membranes, Bos taurus
# [8] = target: Adenosine receptors; A1 & A3 (Homo sapiens) (UniProt P30542+P0DMS8); assay: Selectivity ratio of Ki for human cloned adenosine A1 receptor to Ki for human cloned adenosine A3 receptor
# How it was run: (§3)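 Ki values from radioligand displacement at hA1 ([3H]DPCPX, Kd 3 nM), hA2A ([3H]NECA, Kd 30 nM) and hA3 ([125I]AB-MECA, Kd 1.4 nM) in CHO membranes. Five displacer concentrations in triplicate, Cheng-Prusoff conversion, means of four assays. Ratio taken as A1 or A2A Ki over A3 Ki.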
# Homo sapiens = species on record: Homo sapiens; assay: Selectivity ratio of Ki for human cloned adenosine A2A receptor to Ki for human cloned adenosine A3 receptor; how it was run: as §3
SMILES,inhibition [1] [%],inhibition [2] [%],inhibition [3] [%],Ki (Adenosine receptor A3 [4]) [nM],IC50 (Adenosine receptor A3 [5]) [nM],inhibition [6] [%],Ki [7] [nM],Ratio Ki [8],Ratio Ki (Homo sapiens)
O=C(NCc1ccccc1)Nc1nn(-c2ccccc2)c(=O)c2ccccc12,–,20,23,29.6,1.15,34,–,–,–
O=C(Nc1ccccc1)Nc1nc2ccccc2n2c(=O)n(-c3ccccc3)nc12,–,–,–,–,–,–,2300,–,–
COc1ccc(OC)c(NC(=O)Nc2nn(-c3ccccc3)c(=O)c3ccccc23)c1,–,0,19,0.776,8.25,0,–,10000,10000
O=C(Cc1ccccc1)Nc1nn(-c2ccccc2)c(=O)c2ccccc12,28,23,4,–,–,–,–,–,–
O=C(Nc1nn(-c2ccccc2)c(=O)c2ccccc12)c1ccccc1,–,44,35,1100,–,–,–,–,–
COc1ccccc1CNC(=O)Nc1nn(-c2ccccc2)c(=O)c2ccccc12,–,28,28,274,–,–,–,–,–
O=C(Nc1nn(-c2ccccc2)c(=O)c2ccccc12)c1ccco1,8,23,41,–,–,–,–,–,–
COc1ccc(NC(=O)Nc2nn(-c3ccccc3)c(=O)c3ccccc23)c(OC)c1,33,29,33,–,–,–,–,–,–
Nc1nc2ccccc2n2c(=O)n(-c3ccccc3)nc12,–,–,–,490,–,–,–,–,–
CC(=O)Nc1nn(-c2ccccc2)c(=O)c2ccccc12,0,52,14,–,–,–,–,–,–
Nc1nn(-c2ccccc2)c(=O)c2ccccc12,8,24,45,–,–,–,–,–,–
CC(=O)N(C(C)=O)c1nn(-c2ccccc2)c(=O)c2ccccc12,0,47,10,–,–,–,–,–,–

# Now from value to compound:
inhibition [1] [%],inhibition [2] [%],inhibition [3] [%],Ki (Adenosine receptor A3 [4]) [nM],IC50 (Adenosine receptor A3 [5]) [nM],inhibition [6] [%],Ki [7] [nM],Ratio Ki [8],Ratio Ki (Homo sapiens),SMILES
17,26,17,–,–,–,–,–,–,O=C(Nc1nn(-c2ccccc2)c(=O)c2ccccc12)c1ccc(Cl)cc1
–,45,28,9.75,18,57,–,–,–,COc1cccc(NC(=O)Nc2nn(-c3ccccc3)c(=O)c3ccccc23)c1
13,10,9,–,–,–,–,–,–,O=C(Nc1ccc(Cl)cc1)Nc1nn(-c2ccccc2)c(=O)c2ccccc12
10,0,17,–,–,–,–,–,–,COc1ccc(C(=O)Nc2nn(-c3ccccc3)c(=O)c3ccccc23)cc1
45,29,0,–,–,–,–,–,–,Cc1ccc(NC(=O)Nc2nn(-c3ccccc3)c(=O)c3ccccc23)cc1
22,20,28,–,–,–,–,–,–,Cc1ccccc1NC(=O)Nc1nn(-c2ccccc2)c(=O)c2ccccc12
–,44,42,178,–,–,–,–,–,O=C(Nc1ccccc1)Nc1nn(-c2ccccc2)c(=O)c2ccccc12
–,0,17,8.9,17,16,–,–,–,COc1ccccc1NC(=O)Nc1nn(-c2ccccc2)c(=O)c2ccccc12
–,4,51,60.6,28,0,–,–,–,COc1ccc(NC(=O)Nc2nn(-c3ccccc3)c(=O)c3ccccc23)cc1
49,0,3,–,–,–,–,–,–,O=C(Nc1ccccc1Cl)Nc1nn(-c2ccccc2)c(=O)c2ccccc12
